Columns and labels:
[1] = biological target: T1, α-synuclein (Homo sapiens, UniProt P37840); details: similar effect as WW2; cited from earlier work
[2] = biological target: T1, α-synuclein; assay: TEM imaging of α-syn aggregation assays; format: biochemical; details: 2 molar equivalents; images after 16–24 hrs; AA = amorphous aggregates
In short: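 Full-length 140-residue α-syn was expressed in E. coli BL21(DE3) and purified by anion exchange. It was used at 100 μM in 20 mM Tris-HCl pH 7.5, at 37 °C with vigorous stirring, with or without peptide. HFIP was added to 1.5 vol-% to start aggregation. After 16–24 h, a freshly agitated 5 μL aliquot was adsorbed on formvar/carbon-coated copper grids, negatively stained with 2% uranyl acetate and imaged by TEM.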

[3] = biological target: T1, α-synuclein; assay: α-syn aggregation assay, CD spectroscopy; format: biochemical; details: 2 molar equivalents; for β CD signal, % β, α-syn assay: at 16 h (no time printed for MrH3b); for Effect on course, onset or lag time of α-syn aggregation (in words): monitored by CD and ThT
In short: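 Recombinant full-length α-syn was expressed in E. coli BL21(DE3) and used at 100 μM in 20 mM Tris-HCl pH 7.5. Aggregation was started by HFIP addition (1.5 vol-% final) under continuous stirring at 37 °C, with or without inhibitor peptide and without ThT. Every 2–4 h, a 5 μL aliquot was diluted into 195 μL of 1.5% HFIP buffer (2.5 μM α-syn). Spectra were recorded in 0.1 cm cells to follow the random coil-to-β transition, corrected for inhibitor contribution.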

Compound | Excess of inhibitor required for non-amyloid α-syn aggregates [1] [fold excess] | Fibril Morphology (TEM), α-syn [2] | Time by which β CD signal appears, α-syn assay [3] | β CD signal, % β, α-syn assay [3] [%] | Effect on course, onset or lag time of α-syn aggregation (in words) [3] | β CD signal, α-syn assay (in words) ([3]; 100 μM α-syn, 1.5 vol-% HFIP)
O=C(O[C@@H]1Cc2c(O)cc(O)cc2O[C@@H]1c1cc(O)c(O)c(O)c1)c1cc(O)c(O)c(O)c1 [EGCG, (−)-epigallocatechin-3-gallate] | 5 | – | – | – | – | –
Ac-KIVTSAK [ssMrH] | – | Normal | β signal within 6 h, 100% 16 h hours | 100 | no effects on the course of α-syn aggregation | –
KKLTVWI [ssW] | – | Normal + AA | – | 80 | delays aggregation (as monitored by CD) | Helical at 4–6 hours 80 % β at 16 h
